The record followed here is ChEMBL document CHEMBL4433206, “Novel Lysine-Based Thioureas as Mechanism-Based Inhibitors of Sirtuin 2 (SIRT2) with Anticancer Activity in a Colorectal Cancer Murine Model” (J Med Chem, 2019).

The source made the active and inactive calls. No cut-off for these calls is given here.

Data set [1] is described as follows: Toxicity in NSG mouse xenografted with human HCT116 cells harboring KRAS G13D mutant assessed as body weight loss at 100 mg/kg, ip administered daily for 12 days measured during compound dosing. To be noted: in vivo, 288 h. Format: organism-based.
The next data set has as its system MCF7. As to the kind of experiment: Growth inhibition of human MCF7 cells after 72 hrs by CellTiter-Blue assay. The following applies: MCF7, 72 h. Type of data set: functional.
For data set [2], the system named is HCT-116. As to the kind of experiment: Inhibition of anchorage-independent cell growth in human HCT116 cells assessed as reduction in colony formation at >=10 uM incubated for 5 days followed by compound re-addition and measured after 9 to 11 days by nitro blue tetrazolium chloride-based soft agar colony formation assay relative to control. Type of data set: functional. In short, it runs like this:
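HCT116 cells were mixed at 500 cells/mL into 0.3% agar growth layer over a 0.6% agar base layer (McCoy's medium, 10% calf serum). Both layers held inhibitor at 2.5–50 μM final. Wells were run in triplicate at 37 °C. Inhibitor-containing growth layer was added again at day 5. At 9–11 days, nitro blue tetrazolium was added overnight and colonies were imaged and counted.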

In data set [3] the test system is HCT-116. The data set is described as follows: Growth inhibition of human HCT116 cells after 72 hrs by CellTiter-Blue assay. Format: functional. To be noted: HCT-116, 72 h.
The subject of a further data set is A549. As to the kind of experiment: Growth inhibition of human A549 cells after 72 hrs by CellTiter-Blue assay. Format: functional. The following applies: A549, 72 h.
For data set [4], the system named is HCT-116. As to the kind of experiment: Antitumor activity against human HCT116 cells harboring KRAS G13D mutant xenografted in NSG mouse assessed as tumor growth inhibition by measuring reduction in tumor volume at 100 mg/kg, ip administered daily for 12 days and measured post-last dose relative to control. Type of data set: functional. To be noted: HCT-116, ip, 288 h, read-out: TGI. In short, it runs like this: (§1)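 NSG mice, female and male, about 4–8 weeks old, were implanted with 1 × 10⁶ HCT116 cells on both sides of the abdomen. Tumours grew 3–5 days until visible. Compound was given ip daily for 12 days in vehicle containing 10% DMSO and 10% Kolliphor EL (dosing solution 10 mg/mL); control mice received vehicle. Tumour volume was measured daily; tumours were excised and weighed on the last day. Unpaired two-tailed t-test.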

Data set [5] has as its target T1, NAD-dependent protein deacetylase sirtuin-2 (Homo sapiens) (UniProt Q8IXJ6).
T1 sequence (whole entry): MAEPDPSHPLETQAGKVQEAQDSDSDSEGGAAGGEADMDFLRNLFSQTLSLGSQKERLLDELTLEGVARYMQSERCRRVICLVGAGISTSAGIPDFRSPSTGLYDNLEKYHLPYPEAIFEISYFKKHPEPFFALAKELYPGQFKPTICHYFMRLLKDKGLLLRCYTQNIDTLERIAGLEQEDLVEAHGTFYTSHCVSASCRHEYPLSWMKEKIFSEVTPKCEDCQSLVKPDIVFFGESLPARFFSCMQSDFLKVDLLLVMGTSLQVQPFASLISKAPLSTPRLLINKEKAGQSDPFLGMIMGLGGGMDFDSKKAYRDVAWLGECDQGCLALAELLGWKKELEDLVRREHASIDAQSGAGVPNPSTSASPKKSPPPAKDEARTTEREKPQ
The data set is described as follows: Inhibition of SIRT2 in human HCT116 cells assessed as increase in alpha-tubulin acetylation at 50 uM incubated for 6 hrs by DAPI staining-based laser scanning confocal microscopic analysis. Format: cell-based. In short, it runs like this: (§2)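 HCT116 cells were seeded at 400 000 on poly-D-lysine-coated glass-bottom dishes and grown 24 h. Cells were treated with DMSO or inhibitor for 6 h at 37 °C, fixed in ice-cold methanol, and blocked in TBS/0.1% Triton X-100/5% BSA. They were stained with anti-acetyl α-tubulin (1:100, overnight, 4 °C), then Cy3 anti-mouse, and mounted with DAPI. Imaging was by confocal microscopy.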

Data set [6] addresses T2, NAD-dependent protein deacetylase sirtuin-1 (Homo sapiens, UniProt Q96EB6).
T2 sequence (Q96EB6 whole entry): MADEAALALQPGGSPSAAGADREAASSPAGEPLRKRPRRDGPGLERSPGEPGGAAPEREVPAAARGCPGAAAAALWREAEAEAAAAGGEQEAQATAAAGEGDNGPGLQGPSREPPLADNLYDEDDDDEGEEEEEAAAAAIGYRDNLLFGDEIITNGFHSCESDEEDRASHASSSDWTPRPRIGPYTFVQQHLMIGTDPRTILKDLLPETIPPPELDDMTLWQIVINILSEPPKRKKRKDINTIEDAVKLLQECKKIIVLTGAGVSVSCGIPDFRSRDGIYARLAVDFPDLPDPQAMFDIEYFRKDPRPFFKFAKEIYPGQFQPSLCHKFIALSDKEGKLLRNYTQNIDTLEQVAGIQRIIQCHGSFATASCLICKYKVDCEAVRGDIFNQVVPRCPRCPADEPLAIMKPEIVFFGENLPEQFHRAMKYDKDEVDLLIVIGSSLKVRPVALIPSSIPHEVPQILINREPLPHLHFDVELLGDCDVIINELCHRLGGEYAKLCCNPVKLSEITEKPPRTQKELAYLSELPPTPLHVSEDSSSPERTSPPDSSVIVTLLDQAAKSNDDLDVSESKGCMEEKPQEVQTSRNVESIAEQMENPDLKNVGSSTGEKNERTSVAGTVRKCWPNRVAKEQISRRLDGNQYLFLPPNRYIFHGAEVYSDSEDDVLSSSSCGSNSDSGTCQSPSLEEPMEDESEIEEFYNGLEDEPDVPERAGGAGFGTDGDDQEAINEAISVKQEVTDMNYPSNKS
The data set is described as follows: Inhibition of human SIRT1 deacetylase activity using acetylated H3K9 as substrate preincubated for 15 mins followed by substrate addition and measured after 3 mins by UV-HPLC analysis.

Data set [7] concerns the target T3, NAD-dependent protein deacetylase sirtuin-1 (Homo sapiens) (UniProt Q96EB6).
T3 sequence (whole entry): T2 sequence (Q96EB6 whole entry)
As to the kind of experiment: Inhibition of SIRT1 in human HCT116 cells assessed as increase in acetylated p53 K382 level at 25 uM after 6 hrs by Western blot analysis. Type of data set: cell-based.

Data set [8] can be described thus: Toxicity in NSG mouse xenografted with human HCT116 cells harboring KRAS G13D mutant assessed as body weight loss at 100 mg/kg, ip administered daily for 12 days measured during compound dosing. To be noted: in vivo, 288 h.
Data set [9] addresses T4, NAD-dependent protein deacetylase sirtuin-2 (Homo sapiens, UniProt Q8IXJ6).
T4 sequence (Q8IXJ6 whole entry): T1 sequence (whole entry)
The data set is described as follows: Inhibition of recombinant human N-terminal His6-tagged/SUMO-fused SIRT2 (38 to 356 residues) expressed in Escherichia coli BL21 assessed as reduction in deacetylase activity using acetylated H3K9 as substrate preincubated for 15 mins followed by substrate addition and measured after 6 mins by UV-HPLC analysis.

In data set [10] the target is T1, NAD-dependent protein deacetylase sirtuin-2 (Homo sapiens). As to the kind of experiment: Inhibition of SIRT2 in human HCT116 cells assessed as increase in alpha-tubulin acetylation at 25 uM incubated for 6 hrs by DAPI staining-based laser scanning confocal microscopic analysis. Type of data set: cell-based. In short, it runs like this: as §2
The subject of data set [11] is HCT-116. As to the kind of experiment: Antitumor activity against human HCT116 cells harboring KRAS G13D mutant xenografted in NSG mouse assessed as tumor growth inhibition by measuring reduction in tumor weight at 100 mg/kg, ip administered daily for 12 days and measured post-last dose relative to control. Type of data set: functional. The following applies: HCT-116, ip, 288 h, read-out: TGI. In short, it runs like this:
as §1

Consider `CCCCCCCCCCNC(=S)NCCCC[C@H](NC(=O)OCc1ccccc1)C(=O)Nc1ccccc1`, for which the Activity entry in [1] and in [8] was “Non-Toxic” in each case. The figures for the GI50 in the data set with MCF7, with HCT-116 [3] and in the data set on A549 were 18.4 µM, 54.4 µM and 9 µM, respectively. The “growth inhibition (GI)” value with HCT-116 [2] came to 100%. Also, the inhibition in vivo at 100 mg/kg came to 37% in the data set with HCT-116 [4] and 49% in the data set with HCT-116 [11]. Besides, the inhibition result in data set [5] and in data set [10] was “Active” each time. In addition, the IC50 in data set [6] is greater than 200 µM; in data set [9] it was 0.15 µM. In [7], the inhibition entry was “inactive”.
On to `CCCCCCCCNC(=S)NCCCC[C@H](NC(=O)OCc1ccccc1)C(=O)Nc1ccccc1`, for which the Activity entry in data set [1] and in data set [8] was “Non-Toxic” each time. The 50% growth inhibitory concentration (GI50) with MCF7 was 42.6 µM; in the data set with HCT-116 [3] it was 58.9 µM; in the data set on A549, 20.8 µM. Also, the “growth inhibition (GI)” value with HCT-116 [2] was 100%. Moreover, the inhibition in vivo at 100 mg/kg worked out at 80% in the data set with HCT-116 [4] and 78% in the data set with HCT-116 [11]. The inhibition result in data set [5] and in data set [10] was “Active” in each case. Besides, the IC50 in data set [6] was found to be 11 µM; in data set [9], 0.061 µM. Further, in data set [7], the inhibition entry was “inactive”.
